Test results taken from ChEMBL document CHEMBL1121422, “2,4-Diamino-5-benzylpyrimidines and analogues as antibacterial agents. 3. C-Benzylation of aminopyridines with phenolic Mannich bases. Synthesis of 1- and 3-deaza analogues of trimethoprim” (J Med Chem, 1980).

Tests used:
[1] = target: T1, Dihydrofolate reductase (Rattus norvegicus) (UniProt Q920D2); test: Tested for inhibition of dihydrofolate reductase enzyme purified from rat liver at the highest concentration tested
T1 sequence (whole entry): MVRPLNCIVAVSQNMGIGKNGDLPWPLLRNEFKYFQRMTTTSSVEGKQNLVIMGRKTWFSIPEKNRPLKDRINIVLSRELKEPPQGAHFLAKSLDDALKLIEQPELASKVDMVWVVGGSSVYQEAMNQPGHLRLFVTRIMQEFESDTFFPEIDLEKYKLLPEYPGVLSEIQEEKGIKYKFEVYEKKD
Method in brief: (§1)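 Enzyme partially purified from rat liver, assayed in phosphate buffer by the Baccanari method. Compound held 5 min with enzyme and buffer at 37 °C before NADPH, then FH2, started the reaction. Percent inhibition of reaction rate recorded at the highest concentration tested.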

[2] = Dissociation constant (pKa); format: physicochemical; conditions: read-out: Dissociation constant
[3] = target: T2, Dihydrofolate reductase (Escherichia coli) (UniProt P0ABQ4); test: Tested for inhibition of dihydrofolate reductase enzyme purified from Escherichia coli […]
T2 sequence (whole entry): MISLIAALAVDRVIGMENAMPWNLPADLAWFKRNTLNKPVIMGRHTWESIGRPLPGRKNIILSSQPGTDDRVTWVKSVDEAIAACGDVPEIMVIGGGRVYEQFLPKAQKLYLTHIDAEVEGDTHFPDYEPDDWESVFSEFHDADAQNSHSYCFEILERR
Method in brief: (§2)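 Affinity-column-purified E. coli enzyme in phosphate buffer (Baccanari method). Compound preincubated 5 min with enzyme and buffer at 37 °C. NADPH added, then FH2 to start the reaction. Value is percent inhibition of reaction rate at the highest concentration tested.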

Dihydrofolate reductase = target: T3, Dihydrofolate reductase (Rattus norvegicus, UniProt Q920D2); test: Inhibition of dihydrofolate reductase from rat liver […]; conditions: read-out: I50; method in brief: as §1
T3 sequence (Q920D2 whole entry): T1 sequence (whole entry)

[4] = target: T2, Dihydrofolate reductase (Escherichia coli); test: (§3) Tested for inhibition of dihydrofolate reductase enzyme purified from Escherichia coli at a concentration of 1x 10 e6M; method in brief: as §2
[5] = target: T1, Dihydrofolate reductase (Rattus norvegicus); test: Tested for inhibition of dihydrofolate reductase enzyme purified from rat liver at a concentration of 1x 10 e6 M; method in brief: as §1
[6] = target: T2, Dihydrofolate reductase (Escherichia coli); test: as §3; method in brief: as §2; remark: listed apart in the source

SMILES | inhibition [1] [%] | pKa [2] | IC50 (Dihydrofolate reductase) [mM] | also measured
COc1cc(CC2C=CC(N)=NC2=O)cc(OC)c1O (centres undefined) | 2.4 | 1.31 | ~1 | inhibition [3]: 0%
COc1cc(Cc2cnc(N)c(F)c2N)cc(OC)c1O | 32 | 7.15 | ~35 | –
CCc1cc(Cc2cc(Cc3cc(CC)c(O)c(CC)c3)c(N)nc2N)cc(CC)c1O | 19 | 6.63 | ~1 | –
COc1cc(CC2=CC(Cc3cc(OC)c(O)c(OC)c3)C(=O)N=C2N)cc(OC)c1O (centres undefined) | – | 1.51 | 14 | –
COc1cc(CNc2cccc(N)n2)cc(OC)c1O | – | 6.51 | – | inhibition [4]: 25%; inhibition [5]: 0%; inhibition [6]: 29%
COc1cc(CNc2ccnc(N)c2Br)cc(OC)c1O | – | 7.33 | – | –
COc1cc(Cc2cc(Cc3cc(OC)c(O)c(OC)c3)c(N)nc2N)cc(OC)c1O | – | 6.69 | 24 | inhibition [3]: 29%
COc1cc(Cc2cnc(N)c(Br)c2N)cc(OC)c1O | 21 | 7.2 | ~42 | inhibition [3]: 11%
CC(C)c1cc(Cc2cnc(N)c(Br)c2N)cc(C(C)C)c1O | 0 | – | ~23.7 | –
Nc1ccncc1 [DALFAMPRIDINE] | – | 9.25 | – | –
COc1cc(CNc2ccnc(N)c2F)cc(OC)c1O | – | 7.26 | – | –

More lines, main results first:

inhibition [1] [%] | pKa [2] | IC50 (Dihydrofolate reductase) [mM] | SMILES | also measured
– | 6.73 | – | Nc1cccc(N)n1 | –
– | 7.44 | – | Nc1ccnc(N)c1Br | –
36 | – | ~27 | CC(C)c1cc(Cc2cnc(N)cc2N)cc(C(C)C)c1O | –
– | 5.04 | – | CCOC(=O)Nc1ccnc(NC(=O)OCC)c1 | –
34 | 6.6 | ~10 | COc1cc(Cc2ccc(N)nc2N)cc(OC)c1O | inhibition [3]: 0%
– | 9.25 | – | Nc1ccnc(N)c1 | –
– | 9.03 | – | COc1cc(Cc2cnc(N)cc2N)cc(OC)c1OC | inhibition [5]: 7%
– | 3.32 | – | CCOC(=O)Nc1ccnc(C(N)=O)c1 | –
26 | 6.59 | ~40 | CCc1cc(Cc2ccc(N)nc2N)cc(CC)c1O | –
37 | – | ~10 | COc1cc(Cc2cnc(N)cc2N)cc(OC)c1O | –
– | – | 41 | COc1cc(Cc2c(N)ccnc2N)cc(OC)c1O | inhibition [3]: 26%
– | 5.5 | – | Nc1ncc(Br)c(N)c1Br | –
